Measurements reported in ChEMBL document CHEMBL1914423, “New imidazo[2,1-b]thiazole derivatives: synthesis, in vitro anticancer evaluation, and in silico studies” (Eur J Med Chem, 2011).

Assay: Antiproliferative activity against human A375P cells after 48 hrs by MTT assay
Format: functional, cell-based
Outline: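 A375P cells in DMEM with 10% FBS at 37 °C, 5% CO2. Seeded at 5×10³ cells/well, held 24 h, then treated with 12-point 3-fold serial dilutions for 48 h. Viability by MTT reduction. IC50 values are means of triplicate experiments.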

Row | SMILES | IC50
1 | COc1cccc(-c2nc3sccn3c2-c2ccnc(NCCNC(=O)Nc3cc(C(F)(F)F)cc(C(F)(F)F)c3)n2)c1 | 4.3 µM
2 | CNC(=O)c1cc(Oc2ccc(NC(=O)Nc3ccc(Cl)c(C(F)(F)F)c3)cc2)ccn1 [SORAFENIB] | 5.6 µM
